Source: ChEMBL document CHEMBL4725355, “Design, Synthesis, and Preclinical Evaluation of 3-Methyl-6-(5-thiophenyl)-1,3-dihydro-imidazo[4,5-b]pyridin-2-ones as Selective GluN2B Negative Allosteric Modulators for the Treatment of Mood Disorders” (J Med Chem, 2020)

Experiments:
[1] = molecular target: Cytochrome P450 3A4 (Homo sapiens, UniProt P08684); assay: Time-dependent inhibition of CYP3A4 in human liver microsomes at 10 uM using midazolam as substrate by LC-MS/MS analysis; format: ADME
Method in brief: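 CYP3A4 time-dependent inhibition in human liver microsomes. The compound (0.4 to 10 μM) was tested with and without 30 min preincubation. IC50 was taken from percent activity remaining versus vehicle, averaged over two independent experiments. A >2-fold IC50 shift after preincubation was the threshold for time-dependent inhibition.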

[2] = AUC (infinity) in dog at 0.1 mg/kg, iv by LC-MS/MS analysis; format: ADME, organism-based, Canis lupus familiaris; set-up: time infinity, route intravenous, dose 0.1 mg/kg; conditions: in vivo

Sequence of Cytochrome P450 3A4 (P08684 whole entry): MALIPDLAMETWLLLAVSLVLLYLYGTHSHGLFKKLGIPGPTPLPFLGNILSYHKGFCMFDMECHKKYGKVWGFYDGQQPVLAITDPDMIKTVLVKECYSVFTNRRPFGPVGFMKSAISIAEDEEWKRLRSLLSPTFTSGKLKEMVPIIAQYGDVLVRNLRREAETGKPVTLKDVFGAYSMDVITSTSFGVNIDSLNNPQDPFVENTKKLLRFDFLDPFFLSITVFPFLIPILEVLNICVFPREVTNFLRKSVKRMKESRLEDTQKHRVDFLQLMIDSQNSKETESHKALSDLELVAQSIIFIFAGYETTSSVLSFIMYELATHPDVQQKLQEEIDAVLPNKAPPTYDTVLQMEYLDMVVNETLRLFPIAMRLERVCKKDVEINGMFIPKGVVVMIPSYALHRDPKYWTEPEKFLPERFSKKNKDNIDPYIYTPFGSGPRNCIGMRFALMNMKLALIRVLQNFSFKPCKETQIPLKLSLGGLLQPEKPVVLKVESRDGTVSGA

With `Cn1c(=O)n(CC(=O)N2CCC2)c2cc(-c3ccc(C(F)(F)F)s3)cnc21` the TDI [1] was “Not Active” and the AUC(0-inf) [2] was 126 ng·h/mL.
